The EternaBench riboswitch data

Tested on: MS2 coat protein
Assay: apparent Kd, MS2 coat protein; higher = weaker binding; RNA-MaP array; FMN 200 µM where present
Summary of the method: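 Stalled E. coli RNA polymerase transcribed each design on Illumina sequencing-chip clusters. The clusters were titrated with SNAP-549-labelled MS2 coat protein, starting at 0.7 or 1.5 nM and doubling up to 3 µM, first without ligand and then with constant ligand, in 100 mM Tris-HCl pH 7.5, 80 mM KCl, 4 mM MgCl2, BSA, DTT, yeast tRNA and Tween-20. Green signal was normalised to red-channel RNA signal and to the control-cluster median Fmax. The apparent Kd is the median of filtered binding-curve fits made for each cluster.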

[1] = designed as: ON switch for flavin mononucleotide, no ligand
[2] = ligand present: flavin mononucleotide, designed as: ON switch for flavin mononucleotide
[3] = designed as: OFF switch for flavin mononucleotide, no ligand
[4] = ligand present: flavin mononucleotide, designed as: OFF switch for flavin mononucleotide

| Sequence | apparent Kd [1] [nM] | apparent Kd [2] [nM] | apparent Kd [3] [nM] | apparent Kd [4] [nM] |
| --- | --- | --- | --- | --- |
| GGACGUCACAUUAACAUGAGGAUCACCCAUGUCAAAAGACAUGAGGAUAUGGAUCCUAAUUGGAUCCAGAAGGCAUGGACGUCC | 664 | 33.4 | – | – |
| GUGUAUAGCCUCGAGGAUAUCCUGUAAUGCACAUGAGGAUCACCCAUGUAUGAGCGAGUUUUUUGGGAGAAGGCGAGUUAUCGGU | 26.6 | 16.9 | – | – |
| UGGUACAUGGGAGGAUAUGGGAAGUUAACAUGAGGAUCACCCAUGUUUGCCGAAAGGCAAAAGAACUAGAAGGCCCAUGUACCU | 23.1 | 16.4 | – | – |
| GGGCUGUCAGGAUAUCCCGGGUUUGGGUAAACCCGGGCCCGGGAGAAGGGACAUGAGGAUCACCCAUGUGGCCC | – | – | 32.1 | 31.8 |
| AUACUCGUUGUGAGGAUAUCGUUUUCGUCACGGAUCGAGAAGGCACAUGAGGAUCACCCAUGUUUGACGUGAAU | – | – | 17.1 | 44.3 |
| ACAUGAGGAUCACCCAUGUAUACAUAGGAUAUUGGUGAUCAGGGAUGUUUUACAGGAUAUGUCUGCGAGAAGGAUGCAAGUACA | 352 | 151 | – | – |
| AAAAUGUGAGGAUAUGCGAAGGCGUCUGAUAGACGAGGCUAGCAGAAGGCACAUGAGGAUCACCCAUGUCCAAA | – | – | 40.3 | 60.3 |
| CUUCUGUGAGGAUAUGUUAGCUCCCGGCAUGUCGCUGGGAGACAGAAGGCACAUGAGGAUCACCCAUGUGGGCG | – | – | 34 | 161 |
| UGUAGUUACGUAGGAUAUCCACGGGCACCCGUAGGAGAAGGACGCUGGACAUGAGGAUCACCCAUGUAUAGAUGGGUGCCUUUC | – | – | 125 | 206 |
| GCAUGACAAAGUCAUGCAUAACGAACAUGAGGAUCACCCAUGUAGGAUAUGCUACUCAAAGAGUAGCAGAAGGACAUGUGUCUU | – | – | 31.1 | 160 |
| AUAAUGUGAGGAUAUCAGUCGACUAGCUGCGGCUAGUCGACUGAGAAGGCACAUGAGGAUCACCCAUGUGUUUC | – | – | 17.9 | 40.8 |
| AUCAGCUCGUCAGGAUAUACGUCACAGCGUCAGCAGUGUGGUAAGAUCACAUGAGGAUCACCCAUGUAGAAGGGACGAGCUGAU | – | – | 16.8 | 223 |
| GAAUGCCUGUCGAUGCUCGACAUGAGGAUCACCCAUGUAUAGCAGGAUAUGCAGAACUGACUCGUGCAGAAGGGCUAUACCUAA | – | – | 18.8 | 47.7 |
| AAGAAGUCAGGAUAUCCUGCUCGUCACUUGCGUGAUGAGUAGGAGAAGGGACAUGAGGAUCACCCAUGUAAAGG | – | – | 137 | 267 |
| GGAAAACAUGAGGAUCACCCAUGUGAGGAUAUCGAUGUCCAAAGAAAAGUGCGGGACUCGAGAAGGCACUUGGA | – | – | 52.9 | 33.7 |
| CGAGAUCUUGAGAAGGCAUAAUAUAUAAUACCACAUGUUUACAUGAGGAUCACCCAUGUUUCCAAUGAGGAUAUCAGGAUUUCG | – | – | 19.6 | 14.8 |
| CAACGUACCAGAGGAUAUGAUUGUGGGUAAAGAGCGCUCAGGUGGCUACAUGAGGAUCACCCAUGUCAGAAGGCUGGAGUUCAA | – | – | 114 | 59.6 |
| UUGUUAGGGAGAGGAUAUUGACAUGAGGAUCACCCAUGUACUUGGGAGUGUUUACUGAAUUCUUACGAGAAGGCUUACAAAUUU | – | – | 165 | 105 |
| GGUUAUUGCAAGGAUAUGCUUAUUUGAGAAAUUGCAGAAGGUGCAACAUGAGGAUCACCCAUGUUGGAUGGGUU | – | – | 65.2 | 278 |
| UUGGUAUUCGUAGGAUAUCUGUCGCCACCGUGUGGAGAAGGACGAACAUGAGGAUCACCCAUGUAUCAUGGUGUGGGCGUUGUU | – | – | 85.8 | 89.9 |
| CUCUCACAUGAGGAUCACCCAUGUCCACCUCCGUGAGGAUAUAGAUAAUAAAUACAUUUACUAGAAGGCGCAUCCC | 285 | 298 | – | – |
| AAUAUGUUGCAGAAGGUUAUUUUUAUAACGUUCCUCUUGACAUGAGGAUCACCCAUGUAAUUGUUGAAGGAUAUGCAAUAUAUU | – | – | 6.69 | 6.18 |
| ACAUACUUUCGAGGAUAUCGGUGAUAAAUUUUACGAGAAGGCGAUAAAAGAUAUAAUCUUAUAGACAUGAGGAUCACCCAUGUA | 30.5 | 27.3 | – | – |
| AUUAUUGACGAAGGAUAUGGAUACAUGAGGAUCACCCAUGUAUAAUUUGUGAUCAUAUAUAUGAUCCAGAAGGUCGUUGUUUAU | – | – | 41 | 63.8 |
| CGGUCGAUGUAAGGAUAUCGACUGGAUAACAGUCGAGAAGGUACAUGAGGAUCACCCAUGUAAACCUAUAAUAAAUAACGACCG | – | – | 11.2 | 14.6 |
| CUCUAGCUCACAGGAUAUGGGUGUCGACGAUGCCCAGAAGGGUGAUUUGGCACAUGAGGAUCACCCAUGUGGGCGCUUGAAUAU | 44.5 | 94.3 | – | – |
| GUCAGCUCGUAAGGAUAUACAACACUGCUUCGGCAGUGUAUUAAGAUCACAUGAGGAUCACCCAUGUAGAAGGCACGAGCUGAU | – | – | 7.06 | 18.9 |
| ACUUACUGAGGAUAUACAUAGAUUUACAUGAGGAUCACCCAUGUUCCUCUAUGUAUAUAUGUAGAAGGCAGAAGUU | – | – | 26.3 | 97.8 |

| Sequence | apparent Kd [1] [nM] | apparent Kd [2] [nM] | apparent Kd [3] [nM] | apparent Kd [4] [nM] |
| --- | --- | --- | --- | --- |
| GUCGGAAACGACAAAAGUAGCAUAGGAGAAGGUUCAUUAAACAUGAGGAUCACCCAUGUAAUUGGAAAGGAUAUCCUAUGCUAC | 5.04 | 5.06 | – | – |
| CCAUCGUGUGUGAGGAUAUGCUGGUCCUUGGAUCAGCAGAAGGCACAUGAGGAUCACCCAUGUGAAUACGGUGG | – | – | 18.6 | 29 |
| GAUACACAUGAGGAUCACCCAUGUGAGGAUAUGAUACUAUGUACUUCGGUACAUAGUAUCAGAAGGCACAUUGA | – | – | 47.6 | 76.8 |
| UAUUAGUAAGGAUAUCUCGUCAUGGACGUGAGUCCAUGACGAGAGAAGGUACAUGAGGAUCACCCAUGUCUAUU | – | – | 18.1 | 19.4 |
| GGAUGACAAAGUCAUCCUAAACGAACAUGAGGAUCACCCAUGUAGGAUAUGCUUCUCAAAGAGAAGCAGAAGGACAUGUGCCUU | – | – | 35.1 | 276 |
| CUGUUAUAGGUCCAGUUUUACAACAUGAGGAUCACCCAUGUGCAGGAUAUCGUGUUAAUUUUCAUCGAGAAGGGCAUAGUCACG | – | – | 37.6 | 105 |
| GGUACUCAAAGAGUACGGAGUCGAACAUGAGGAUCACCCAUGUAGGAUAUGCAAAGCUAGAAGUAGCAGAAGGACAUGUGCAGC | – | – | 15 | 17.1 |
| AAUGGCAUAGAGAAGGCGCCGCAGCUCUUCCUCCCAUCCCAACGACAUGAGGAUCACCCAUGUAGCGAGGAUAUCUAUACCGUC | – | – | 7.08 | 12.5 |
| CGAUAUUAUAGAGGAUAUGUUUAACAUGAGGAUCACCCAUGUGAGGUGGAAUUAAUGUAUUACUUACAGAAGGCUAUACAAUCG | – | – | 316 | 432 |
| CAGGGUAGAGGAUAUACGUAGGUACAGAUCCGUGUGAUCCUACAUGAGGAUCACCCAUGUAGAAGGCUAGCCUG | – | – | 305 | 25.9 |
| CGCGAACAGGUUAACAUGAGGAUCACCCAUGUGGACUCAUGGUAGGAUAUCGGGAAGGAGGAAACCGAGAAGGGCCGGUGAGCC | 324 | 107 | – | – |
| CUGAUGUUAGGAUAUCAGGUCGCGCACGAAGGCGCGCGGCAUGAGAAGGAACAUGAGGAUCACCCAUGUGACGA | – | – | 48.4 | 145 |
| AAUUAUUAUCGAGGAUAUCGUAUUGAAAUAAUAUGAGAAGGCGGGAUAAACAUGAGGAUCACCCAUGUGAGCCUGAUGCUUGUG | – | – | 19.2 | 35.4 |
| ACUUUAACUCGACAUGAGGAUCACCCAUGUCCUAGUACUACACAGGAUAUCUCGGACUCCUCGUGAGAGAAGGGUGAGCACUAA | 395 | 587 | – | – |
| CUUUCGUGAGGAUAUGUGGCUUCGAACGUGAGAUCGAGGCUACAGAAGGCACAUGAGGAUCACCCAUGUUCCUC | – | – | 34.3 | 395 |
| CGGCGGGCAGGAUAUACAUGAGGAUCACCCAUGUGUGUCCAUACGCGUGAGUCCUCGUGUAGAAGGGUUUGUUG | – | – | 14.9 | 13.4 |
| AUUAUAUAGACAGGAUAUUGAUUAUUAUUUUAACAUGAGGAUCACCCAUGUAGCCUUAUGUAUAACAAGAAGGGUCAUUUAUUA | – | – | 151 | 190 |
| ACGGUGGUCACAGGAUAUCCGGCCCGCGUGGCCGGAGAAGGGUGACUCAGAACCACAUGAGGAUCACCCAUGUGCCUUGCCGUA | 102 | 35.5 | – | – |
| AUGGAUGUCACAGGAUAUGCUAUGGAUACCAUAGCAGAAGGGUGAUCCAUCCUAUGUAAAUACAUGAGGAUCACCCAUGUAUCC | 112 | 73.6 | – | – |
| GACAUGUGAGGAUAUCUGAUGUCUAACUUCGGUUAGACAUCAGAGAAGGCACAUGAGGAUCACCCAUGUCUGUC | – | – | 194 | 232 |
| AACUCUGAGAAGGAUAUACAGUGCGAAAGGACAGUAGAAGGUUUCACAUGAGGAUCACCCAUGUCGAAUAGUGA | – | – | 24.7 | 33.8 |
| CGCUACAUGAGGAUCACCCAUGUACUUACUUGCACGUGAACGAGAAGGCCACAGCAACACAGCGUGGAGGAUAUCGUGGUGCCU | 10.8 | 9.35 | – | – |
| GUCAGCUCGUGAGGAUAUACUACACUGCUUCGGCAGUGUAUUAAGAUCACAUGAGGAUCACCCAUGUAGAAGGCACGAGCUGAU | – | – | 5.95 | 17 |
| CAGCACGGAAACAAAGUCUUCGGACAUGAGGAUCACCCAUGUAAGGAUAUGCCUACUAAAAGUAGGCAGAAGGUACGCGUGCUG | – | – | 18.9 | 50.9 |
| UAUAGCCCUAGUUCGAGUGUCUAGGAGGAUAUACAGAGGCAGCCAAAGACAUGAGGAUCACCCAUGUAGAAGGCCUAGACGGUA | – | – | – | 82.3 |
| GCACUUGCGUAGAAGGUACAUUAUAAUUAAUUGUAAGGAUAUACAAACAUGAGGAUCACCCAUGUAAAUGGAAUUUGCAAGUGC | 6.52 | 6.36 | – | – |
| UUAUACUGAGAGAAGGUUCAAACUACAUAUUGCAUACAUGAGGAUCACCCAUGUUGGUGAAUAAGAAAGGAUAUUUUACUAUAU | – | – | 44 | 32.4 |
